# Screening data: PubChem, several laboratories
# Shown are actives, neighbours in structure and some others; about 9.8% of the full set was active somewhere.
# WT yeast gro inh: growth inhibition of WT yeast, mitochondrial fusion screen; mitochondrial fusion phenotypic screen, WT strain; inhibition, % at 10 µM; actives 2.1% (n = 190,000); AID 1362; in the data active = inhibition above about 58%; tested in S. cerevisiae
# L major viab: reduces viability of Leishmania major promastigotes | actives 9% (n = 200,000) | resazurin fluorescence viability | inhibition, % at 10 µM; in the data active = inhibition above about 50%;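 note: promastigotes grown with compound for 44 hours at 28 °C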
# Calpain2 inh: blocks pig calpain II enzyme activity. actives 0.37% (n = 220,000). purified calpain II, fluorogenic peptide substrate, 30 min. inhibition, % at 16 µM;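 active = inhibition above about 50%, limit read from the data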
# PMI activator: increases human mannose-6-phosphate isomerase activity. purified human PMI, coupled resazurin fluorescence, 20 min; stronger effect = higher value; 1 = vehicle control, 0 substrate-free wells. actives 0.005% (n = 190,000). activation factor at 20 µM;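 active = activation factor of 2 or more at 20 µM, relative to plate controls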
# Rad51 HR inh: Rad51 (human) homologous recombination inhibition; inhibition, % at 10 µM; actives 0.085% (n = 200,000); AID 1385; hRad51 DNA strand exchange, fluorescence dequenching;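 active = inhibition above 40% at the single screening dose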;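 note: 0% = DMSO control wells and 100% = blanks with heterologous ssDNA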
# Target sequence (Q06609 whole entry, looked up): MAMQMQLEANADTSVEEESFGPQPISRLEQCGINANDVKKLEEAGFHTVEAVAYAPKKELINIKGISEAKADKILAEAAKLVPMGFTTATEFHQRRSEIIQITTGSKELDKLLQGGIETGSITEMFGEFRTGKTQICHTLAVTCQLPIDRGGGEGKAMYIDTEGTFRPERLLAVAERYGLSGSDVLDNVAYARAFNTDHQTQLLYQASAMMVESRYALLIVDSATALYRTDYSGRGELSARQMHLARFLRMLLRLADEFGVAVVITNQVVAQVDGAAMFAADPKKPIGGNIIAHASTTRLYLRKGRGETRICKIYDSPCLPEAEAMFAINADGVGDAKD
#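 Material: Human Rad51 nucleoprotein filaments preassembled on unlabelled ssDNA | Also added: Labelled 47-mer dsDNA for strand exchange | Dosing: Single dose, 10 µM final compound | Schedule: 30-min compound preincubation and 15-min exchange, both room temperature | Technique: Fluorescence dequenching at 485/520 nm | Measure: Percent inhibition relative to plate controls and blanks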
# PMI act hi M6P: PMI (human) activation, high substrate; actives 0.34% (n = 190,000); coupled PMI enzyme assay, resazurin fluorescence, 20 min; stronger effect = higher value; 1 = untreated enzyme, 0 = substrate-free blank; activation factor at 20 µM; P34949; AID 1216;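 active = activation factor of 2 or more at 20 µM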
#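 Test system: human PMI in coupled enzyme assay; Input: PMI at 15 ng/mL final; Medium: HEPES buffer, pH 7.4; Schedule: 20 min incubation at room temperature; Technique: resorufin fluorescence at Ex 544/Em 590 nm; Compound: 20 µM single dose; Probe or stimulus: Near-saturating mannose-6-phosphate, 1.0 mM.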
# * = called active by the depositor; nt = no result given.
SMILES,WT yeast gro inh,L major viab,Calpain2 inh,PMI activator,Rad51 HR inh,PMI act hi M6P
CCOC(=O)Cc1cc(=O)n(-c2nc3ccccc3s2)[nH]1,-9,-7,-31,1.7,2,2.4*
CCC(CC)C(=O)Nc1cccc(C(=O)Nc2ccc(S(=O)(=O)Nc3ccc(C)cc3)cc2)c1,34,67*,-17,0.9,-2,1
COc1ccc(/C=C2\C(=O)OCc3cc(OC)c(OC)cc32)cc1OC,-3,4,-13,1,-7,1.1
COc1cccc(OC)c1OCCCCN1CCC(Cc2ccccc2)CC1,12,89*,11,1.1,6,1.1
COc1ccc(N2CCN(c3c(S(=O)(=O)c4ccccc4)cnc4ccc(OC)cc34)CC2)cc1,76*,61*,1,0.9,-9,0.9
O=C(/C=C/c1cccc([N+](=O)[O-])c1)c1ccc2c(c1)OCCO2,31,98*,1,0.9,nt,1
CCOc1ccc2ncc(S(=O)(=O)c3ccccc3)c(N3CCN(c4ccc(OC)cc4)CC3)c2c1,52,100*,22,1,-1,1
COc1ccc(NC(=O)CN2CCN(c3nc(-c4ccc(F)cc4)cs3)CC2)c(OC)c1,27,-4,56*,0.9,-5,1
O=C1Nc2ccc(Br)cc2/C1=C/C(=O)c1ccc2c(c1)OCO2,nt,nt,-28,nt,5,nt
CCOC(=O)c1c(NC(=O)CSc2ncnc3ccccc23)sc(C(C)=O)c1C,0,80*,-8,0.9,-4,1.1
O=C1/C(=C/c2ccncc2)CCC/C1=C\c1ccncc1,64*,101*,-6,1,-8,1
Cc1cccc(NC(=O)C23CCC(C)(C2Br)C3(C)C)c1 (stereo not drawn),-1,2,-17,1.1,3,1.1
CC(=O)c1cccc(CN2CCN(CC=C(C)C)C(CCO)C2)c1 (stereo not drawn),nt,nt,21,nt,-4,nt
CC1CC(C)(C)NC(=S)N1CCC(=O)N1CCc2ccccc2C1 (stereo not drawn),10,3,2,1,2,0.9
CC(C)CCN(C(=S)Nc1cccc(F)c1)C(C)c1cccs1 (stereo not drawn),59*,21,32,0.9,-28,0.9
O=C(CCCCn1c(=O)c2ccccc2n(CC(=O)NC2CCCC2)c1=O)NCc1ccco1,-10,-2,68*,1,8,1.1
CC(C)Oc1ccc(OCCCN2CCCCCC2)cc1,13,100*,-31,1,2,1.1
CC/C(=N/Nc1ccccc1)c1cnnc(-c2ccccc2)n1,12,13,0,1.9,-8,2.9*
COc1ccc(CCNC(=O)CSc2nc(C)cs2)cc1,-7,-4,27,1,-4,1.1
CCc1oc2ccccc2c1C(=O)CCN1CCCCC1,12,74*,-12,0.6,-1,0.6
Cn1cc(/C=C(\C#N)C(=O)Nc2ncc(Cc3cccc(Cl)c3)s2)c2ccccc21,1,91*,-62,1,11,0.9
Cc1ccc(C(=O)/C=C/Nc2cccc([N+](=O)[O-])c2)o1,8,-4,17,0.8,nt,0.9
CNc1cc(N2CCCC2)ccc1[N+](=O)[O-],0,0,31,0.8,nt,0.6
O=C(Cn1nc(-c2ccccc2Cl)ccc1=O)Nc1ccc(Br)cc1,48,-7,9,0.8,-265,0.8
COc1ccc(/C=N/NC(=O)c2ccoc2C)cc1COc1c(C)cccc1C,88*,100*,-13,0.8,-2,0.8
SMILES,WT yeast gro inh,L major viab,Calpain2 inh,PMI activator,Rad51 HR inh,PMI act hi M6P
COc1ccccc1NS(=O)(=O)c1ccc(C)c(NC(=O)NC2CCCCC2)c1,-11,100*,-6,0.8,-11,1
COc1cc(NC(=O)c2ccccc2-c2ccccc2)cc(OC)c1,-6,2,11,1,5,1.1
Cc1ccc(C)c(C(=O)COC(=O)c2cc([N+](=O)[O-])ccc2NCCO)c1,60*,3,18,0.9,5,1
COc1ccc(OCc2nc3ccccc3n2C(C)C)cc1,-6,5,6,0.9,-3,0.9
COC(C[C@@H]1O[C@H]1C(=O)[C@@H](C)OCc1ccccc1)OC,nt,nt,nt,nt,7,nt
Cc1ccc(-c2csc3ncnc(N4CCc5ccccc5C4)c23)cc1,66*,16,12,0.9,6,0.9
CCSc1nnc(-c2cccnc2)n1Cc1ccco1,-9,-3,-14,0.9,-2,1.1
COc1c(F)c(F)c(C(=O)Nc2ccc(-c3nc4ccccc4[nH]3)cc2)c(F)c1F,-15,-4,-74,1,4,1
CC1Cc2ccccc2N1C(=O)CNCCCN(C)C (stereo not drawn),-22,-1,-30,1,nt,1
Cc1ccccc1C(=O)NNc1ccc(-c2csnn2)cc1,nt,nt,-2,nt,8,nt
O=C(COC(=O)c1c2c(nc3ccccc13)CCCC2)Nc1ccc2c(c1)OCO2,-7,59*,-35,0.9,-2,0.9
CCOC(=O)C(=O)NNc1ccccc1OC,nt,nt,-12,nt,nt,nt
COc1ccc(C(=O)c2c(C)c3ccccc3n2CC(O)CNC(C)C)cc1 (stereo not drawn),-5,97*,-6,1.1,-8,1.1
COc1cc(OC)cc(C(=O)N[C@H](C(=O)OCC(=O)Nc2ccc(F)c(F)c2)C(C)C)c1,22,2,23,0.9,6,0.8
c1ccc(COc2ccc(OCCCN3CCCC3)cc2)cc1,-4,100*,-8,1.2,nt,1.2
CCCCC(=O)Nc1cccc(-c2nc3ncccc3o2)c1,4,100*,-69,1,3,0.9
CN(Cc1ccccc1)C(=O)C1CCCN(Cc2ccc(Cl)cc2)C1 (stereo not drawn),9,89*,15,0.9,8,1
c1cncc(-c2nc(NCCCN3CCOCC3)c3c4c(sc3n2)CCC4)c1,2,68*,-137,1.1,9,1
O=C(CSc1ccccc1)N1CCN(c2ccccn2)CC1,-6,-5,-6,0.9,27,0.9
CN(C)c1ccc(C=Nc2ccccc2)cc1,-6,-4,-3,1.1,5,1.1
CNCc1c(OCc2ccccc2F)ccc2ccccc12,5,56*,18,0.9,20,0.9
COc1ccc(Cl)cc1N(CC(=O)N(C)C)S(=O)(=O)c1ccc(C)c([N+](=O)[O-])c1,8,10,-35,1,25,1
CC(C)c1ccc(CNc2ccc(N3CCOCC3)cc2)cc1,31,81*,-44,0.8,5,0.9
CCCCOC(=O)c1ccc(NC(C)=O)cc1,-18,-4,12,1.1,-1,1
CCOc1ccc2nc(NC(=O)c3c([N+](=O)[O-])cnn3CC)sc2c1,5,63*,4,1,18,0.9
O=C(N/N=C\c1ccc([N+](=O)[O-])o1)C1COc2ccccc2O1 (stereo not drawn),3,100*,-12,1.1,-3,0.8
